Results as given in ChEMBL document CHEMBL4715845, “Conjugable A adenosine receptor antagonists for the development of functionalized ligands and their use in fluorescent probes” (Eur J Med Chem, 2020).

Key:
Homo sapiens [1] = organism: Homo sapiens; test: Selectivity ratio of Ki for displacement of [3H]R-PIA from recombinant human A1AR expressed in CHO cell membranes to Ki for displacement of [125I]AB-MEC from recombinant human A3R expressed in CHO cell membranes
Homo sapiens [2] = organism: Homo sapiens; test: Selectivity ratio of Ki for displacement of [3H]R-PIA from recombinant human A1AR expressed in CHO cell membranes to Ki for displacement of [3H]CGS21680 from recombinant human A2AAR expressed in HEK293 cell membranes
Homo sapiens [3] = organism: Homo sapiens; test: Selectivity ratio of Ki for displacement of [3H]CGS21680 from recombinant human A2AAR expressed in HEK293 cell membranes to Ki for displacement of [125I]AB-MEC from recombinant human A3R expressed in CHO cell membranes
[4] = target: T1, Adenosine receptor A1 (Homo sapiens) (UniProt P30542); test: Displacement of [3H]R-PIA from recombinant human A1AR expressed in CHO cell membranes at 10 uM relative to control
T1 sequence (whole entry): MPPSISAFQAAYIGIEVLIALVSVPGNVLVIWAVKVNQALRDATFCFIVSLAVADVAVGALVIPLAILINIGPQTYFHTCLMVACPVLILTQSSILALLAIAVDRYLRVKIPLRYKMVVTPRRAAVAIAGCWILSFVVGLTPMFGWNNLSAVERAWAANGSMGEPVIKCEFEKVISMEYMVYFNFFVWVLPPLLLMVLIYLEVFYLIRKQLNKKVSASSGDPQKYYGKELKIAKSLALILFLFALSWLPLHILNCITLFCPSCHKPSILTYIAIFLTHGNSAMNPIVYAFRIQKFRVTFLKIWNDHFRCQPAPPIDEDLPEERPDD
Outline: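 [3H]R-PIA competition at membranes of CHO cells expressing recombinant human A1AR, with test compound at a single concentration of 10 μM. Adenosine deaminase (3 units/mL) present in the 30 min, 30 °C preincubation and during incubation. Final DMSO ≤2%. Bound radioligand collected on GF/B filters. Reported as % inhibition of specific binding.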

Compound | Ratio Ki (Homo sapiens [1]) | Ratio Ki (Homo sapiens [2]) | Ratio Ki (Homo sapiens [3]) | inhibition [4] [%]
Cn1cc2c(nc(NC(=O)Nc3ccc(CC(=O)O)cc3)n3nc(-c4ccco4)nc23)n1 | > 78 | > 10 | 7.8 | 4
Cn1cc2c(nc(NC(=O)CCCc3cn(CCCCCCNC(=O)c4ccc(-c5c6ccc(=N)c(S(=O)(=O)O)c-6oc6c(S(=O)(=O)O)c(N)ccc56)c(C(=O)O)c4)nn3)n3nc(-c4ccco4)nc23)n1 | – | – | 2.83 | –
